Test results as given in ChEMBL document CHEMBL1949646, “Design, synthesis, in vitro antimicrobial and anticancer activity of novel methylenebis-isoxazolo[4,5-b]azepines derivatives” (Eur J Med Chem, 2012).
≈ marks a conversion by molar mass, not a printed value.

Tests used:
MDA-MB-231 = test: Cytotoxicity against human estrogen receptor-negative MDA-MB-231 cells after 48 hrs by MTT assay; assay type: functional, cell-based; settings: MDA-MB-231, 48 h
Procedure, shortened: (§1)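 Cells kept in a humidified 5% CO2 incubator. Compounds diluted in culture medium and added to wells alongside a vehicle control. After MTT, supernatant removed, formazan dissolved in DMSO, and absorbance read at 540 nm. Percentage growth inhibition calculated. At least three independent assays.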

Escherichia coli = test: Antibacterial activity against Escherichia coli after 24 to 28 hrs by agar diffusion method; assay type: functional
Trichoderma viride = test: Antifungal activity against Trichoderma viride after 5 days by agar diffusion method; assay type: functional; settings: 120 h
Pseudomonas aeruginosa = test: Antibacterial activity against Pseudomonas aeruginosa after 24 to 28 hrs by agar diffusion method; assay type: functional
Aspergillus flavus = test: Antifungal activity against Aspergillus flavus after 5 days by agar diffusion method; assay type: functional; settings: 120 h
MCF7 = test: Cytotoxicity against human estrogen receptor-positive MCF7 cells after 48 hrs by MTT assay; assay type: functional, cell-based; settings: MCF7, 48 h; procedure, shortened: as §1
HEK293 = test: Cytotoxicity against human HEK293 cells after 48 hrs by MTT assay; assay type: cell-based; settings: HEK293, 48 h; procedure, shortened: as §1
Bacillus subtilis = test: Antibacterial activity against Bacillus subtilis after 24 to 28 hrs by agar diffusion method; assay type: functional
Lactococcus lactis = test: Antibacterial activity against Streptococcus lactis after 24 to 28 hrs by agar diffusion method; assay type: functional

MIC (Escherichia coli) | MIC (Trichoderma viride) | MIC (Pseudomonas aeruginosa) | MIC (Aspergillus flavus) | MIC (Bacillus subtilis) | MIC (Lactococcus lactis) | SMILES | IC50 (MDA-MB-231) | IC50 (MCF7) | IC50 (HEK293)
27 µg/mL (≈ 33.5 µM) | 32 µg/mL (≈ 39.7 µM) | 30 µg/mL (≈ 37.2 µM) | 30 µg/mL (≈ 37.2 µM) | 30 µg/mL (≈ 37.2 µM) | 25 µg/mL (≈ 31 µM) | Cc1noc2c1N=C(c1ccc(Br)cc1)CC(c1cc(Cc3ccc(O)c(C4CC(c5ccc(Br)cc5)=Nc5c(C)noc5C4)c3)ccc1O)C2 (stereo not given) | 51.2 µM | 34.2 µM | 54.5 µM
28 µg/mL (≈ 39 µM) | 30 µg/mL (≈ 41.8 µM) | 30 µg/mL (≈ 41.8 µM) | 32 µg/mL (≈ 44.6 µM) | 28 µg/mL (≈ 39 µM) | 25 µg/mL (≈ 34.8 µM) | Cc1noc2c1N=C(c1ccc(Cl)cc1)CC(c1cc(Cc3ccc(O)c(C4CC(c5ccc(Cl)cc5)=Nc5c(C)noc5C4)c3)ccc1O)C2 (stereo not given) | 52.5 µM | 30.4 µM | 53.3 µM
35 µg/mL (≈ 49.4 µM) | 40 µg/mL (≈ 56.4 µM) | 32 µg/mL (≈ 45.1 µM) | 35 µg/mL (≈ 49.4 µM) | 35 µg/mL (≈ 49.4 µM) | 30 µg/mL (≈ 42.3 µM) | COc1ccc(C2=Nc3c(C)noc3CC(c3cc(Cc4ccc(O)c(C5CC(c6ccc(OC)cc6)=Nc6c(C)noc6C5)c4)ccc3O)C2)cc1 (stereo not given) | 58.1 µM | 40.4 µM | 57.4 µM
35 µg/mL (≈ 51.7 µM) | 38 µg/mL (≈ 56.1 µM) | 40 µg/mL (≈ 59.1 µM) | 35 µg/mL (≈ 51.7 µM) | 35 µg/mL (≈ 51.7 µM) | 32 µg/mL (≈ 47.3 µM) | Cc1ccc(C2=Nc3c(C)noc3CC(c3cc(Cc4ccc(O)c(C5CC(c6ccc(C)cc6)=Nc6c(C)noc6C5)c4)ccc3O)C2)cc1 (stereo not given) | 61.1 µM | 42.3 µM | 63.4 µM

The remaining lines, values behind:

SMILES | MIC (Escherichia coli) | MIC (Trichoderma viride) | MIC (Pseudomonas aeruginosa) | MIC (Aspergillus flavus) | MIC (Bacillus subtilis) | MIC (Lactococcus lactis) | IC50 (MDA-MB-231) | IC50 (MCF7) | IC50 (HEK293)
Cc1noc2c1N=C(c1ccccc1)CC(c1cc(Cc3ccc(O)c(C4CC(c5ccccc5)=Nc5c(C)noc5C4)c3)ccc1O)C2 (stereo not given) | 40 µg/mL (≈ 61.7 µM) | 40 µg/mL (≈ 61.7 µM) | 35 µg/mL (≈ 53.9 µM) | 40 µg/mL (≈ 61.7 µM) | 35 µg/mL (≈ 53.9 µM) | 40 µg/mL (≈ 61.7 µM) | 82.6 µM | 80.6 µM | 85.4 µM
Cc1noc2c1N=C(c1ccc([N+](=O)[O-])cc1)CC(c1cc(Cc3ccc(O)c(C4CC(c5ccc([N+](=O)[O-])cc5)=Nc5c(C)noc5C4)c3)ccc1O)C2 (stereo not given) | 28 µg/mL (≈ 37.9 µM) | 30 µg/mL (≈ 40.6 µM) | 28 µg/mL (≈ 37.9 µM) | 30 µg/mL (≈ 40.6 µM) | 30 µg/mL (≈ 40.6 µM) | 26 µg/mL (≈ 35.2 µM) | 53.4 µM | 36.3 µM | 55.6 µM
Cc1noc2c1N=C(c1ccccc1O)CC(c1cc(Cc3ccc(O)c(C4CC(c5ccccc5O)=Nc5c(C)noc5C4)c3)ccc1O)C2 (stereo not given) | 36 µg/mL (≈ 52.9 µM) | 40 µg/mL (≈ 58.8 µM) | 38 µg/mL (≈ 55.8 µM) | 38 µg/mL (≈ 55.8 µM) | 38 µg/mL (≈ 55.8 µM) | 35 µg/mL (≈ 51.4 µM) | 63.4 µM | 44.3 µM | 65.5 µM
Cc1noc2c1N=C(c1ccco1)CC(c1cc(Cc3ccc(O)c(C4CC(c5ccco5)=Nc5c(C)noc5C4)c3)ccc1O)C2 (stereo not given) | 16 µg/mL (≈ 25.4 µM) | 16 µg/mL (≈ 25.4 µM) | 14 µg/mL (≈ 22.3 µM) | 20 µg/mL (≈ 31.8 µM) | 20 µg/mL (≈ 31.8 µM) | 22 µg/mL (≈ 35 µM) | 10.3 µM | 12.5 µM | 30.2 µM
Cc1noc2c1N=C(c1cccs1)CC(c1cc(Cc3ccc(O)c(C4CC(c5cccs5)=Nc5c(C)noc5C4)c3)ccc1O)C2 (stereo not given) | 14 µg/mL (≈ 21.2 µM) | 14 µg/mL (≈ 21.2 µM) | 12 µg/mL (≈ 18.2 µM) | 15 µg/mL (≈ 22.7 µM) | 19 µg/mL (≈ 28.8 µM) | 20 µg/mL (≈ 30.3 µM) | 18.2 µM | 10.2 µM | 10.3 µM
CCn1cc(C(=O)O)c(=O)c2ccc(C)nc21 [NALIDIXIC ACID] | 28 µg/mL (≈ 121 µM) |  | 30 µg/mL (≈ 129 µM) |  | 30 µg/mL (≈ 129 µM) | 25 µg/mL (≈ 108 µM) |  |  | 
